# Measured values reported in ChEMBL document CHEMBL5236592, “Induction of Ferroptosis in Glioblastoma and Ovarian Cancers by a New Pyrrole Tubulin Assembly Inhibitor” (J Med Chem, 2022).
# Activity calls are given as the source filed them. The rule behind the calls is not given here.
# Key:
# Mus musculus [1] = assay: Upregulation of Akr1c1 mRNA expression in tumor of BALB/C nu/nu mouse xenografted with human SK-OV-3 cells at 25 mg/kg, ip administered every 2 days for 40 days by qPCR analysis; type: functional, organism-based; conditions: time 40.0 day
# Method in brief: (§1)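 Female BALB/c nu/nu mice bearing sc U-87 MG or SKOV-3 xenografts were dosed ip at 25 mg/kg (100 μL) every 2 days, or given saline, and tumors were taken at day 40. RNA was extracted from about 20 mg of tissue. qPCR ran 40 cycles (95 °C 15 min; 94 °C 20 s; 60 °C 34 s) on a 69-gene panel. Fold change was by 2^–ΔΔCt, with ≥1.5 counted as increased.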
# U-87MG ATCC [2] = assay: Antitumor activity against human U-87 MG cells xenografted in BALB/C nu/nu mouse assessed as reduction in tumor growth at 25 mg/kg, ip administered every 2 days for 40 days; type: functional, organism-based; conditions: time 40.0 day
# Method in brief: (§2)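 Female BALB/c nu/nu mice, 10 weeks old, 4 per group. Received subcutaneous U-87 MG or SKOV-3 cells (1 × 10^8 cells/mL, harvested in log phase). Dosed ip with 100 μL at 25 mg/kg every 2 days; controls got 100 μL saline on the same schedule. Sacrificed at 40 days; tumors weighed, volume = ab²/2. Tumor sections (6 μm, paraffin) stained by immunofluorescence for Ki67 or CD31 with Alexa Fluor 488 secondary.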
# Mus musculus [3] = assay: Upregulation of Dpp4 mRNA expression in tumor of BALB/C nu/nu mouse xenografted with human SK-OV-3 cells at 25 mg/kg, ip administered every 2 days for 40 days by qPCR analysis; type: functional, organism-based; conditions: time 40.0 day; method in brief: as §1
# Mus musculus [4] = assay: Upregulation of Htra2 mRNA expression in tumor of BALB/C nu/nu mouse xenografted with human U-87 MG cells at 25 mg/kg, ip administered every 2 days for 40 days by qPCR analysis; type: functional, organism-based; conditions: time 40.0 day
# Method in brief: (§3)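 Female BALB/c nu/nu mice, 10 weeks old, 4 per group. Inoculated s.c. with 1 × 10^8 cells/mL of log-phase U-87 MG or SKOV-3 cells. Dosed i.p. with 100 μL at 25 mg/kg every 2 days; controls got 100 μL saline. Tumors harvested on day 40. RNA extracted from about 20 mg of tissue. qPCR panel of 69 genes, 40 cycles (94 °C 20 s, 60 °C 34 s). Analysed by 2–ΔΔCt; fold ≥1.5 taken as increased.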
# U-87MG ATCC [5] = assay: Induction of ferroptosis-mediated antitumor activity against human U-87 MG cells xenografted in BALB/C nu/nu mouse assessed as reduction in FTH1 protein expression in tumor at 25 mg/kg, ip administered every 2 days for 40 days by immunofluoresence staining based assay; type: functional, organism-based; conditions: time 40.0 day
# Method in brief: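 Xenografts of U-87 MG or SKOV-3 (1 × 10^8 cells/mL, sc) in female BALB/c nu/nu mice, 4 per group. Treated ip at 25 mg/kg in 100 μL every 2 days versus saline, tumors collected at day 40. Paraffin sections (6 μm) were blocked at 37 °C for 30 min, then incubated with rabbit anti-GPX4 or anti-FTH1 and then Alexa Fluor 488 anti-rabbit, each for 45 min at 37 °C.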
# Mus musculus [6] = assay: Upregulation of Gls2 mRNA expression in tumor of BALB/C nu/nu mouse xenografted with human U-87 MG cells at 25 mg/kg, ip administered every 2 days for 40 days by qPCR analysis; type: functional, organism-based; conditions: time 40.0 day; method in brief: as §3
# U-87MG ATCC [7] = assay: Induction of ferroptosis-mediated antitumor activity against human U-87 MG cells xenografted in BALB/C nu/nu mouse assessed as reduction in total glutathione level in tumor at 25 mg/kg, ip administered every 2 days for 40 days by biochemical analysis; type: functional, organism-based; conditions: time 40.0 day
# Method in brief: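 U-87 MG or SKOV-3 sc xenografts (1 × 10^8 cells/mL) in female BALB/c nu/nu mice, 4 per group. Given 25 mg/kg ip in 100 μL every 2 days, or saline. Tumors harvested on day 40 and assayed for LPO, MDA, lactic acid, total glutathione (GSH + GSSG), ATP and Fe2+.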
# [8] = Selectivity index, ratio of IC50 for cytotoxicity against human U-87 MG cells to IC50 for cytotoxicity against human OVCAR-3 cells; type: toxicity, cell-based; conditions: U-87 MG cells versus OVCAR-3 cells, read-out: Ratio IC50
# Mus musculus [9] = assay: Upregulation of Sqs mRNA expression in tumor of BALB/C nu/nu mouse xenografted with human SK-OV-3 cells at 25 mg/kg, ip administered every 2 days for 40 days by qPCR analysis; type: functional, organism-based; conditions: time 40.0 day; method in brief: as §3
# Mus musculus [10] = assay: Upregulation of ALOX5 mRNA expression in tumor of BALB/C nu/nu mouse xenografted with human SK-OV-3 cells at 25 mg/kg, ip administered every 2 days for 40 days by qPCR analysis; type: functional, organism-based; conditions: time 40.0 day; method in brief: as §1
# T-cell line = assay: Cytotoxicity against human primary T-lymphocytes assessed as reduction in cell viability at 1 to 2.5 uM incubated for 48 to 72 hrs by Annexin V- APC/PI staining based flow cytometry analysis; type: toxicity; conditions: dose lower 1 µM, time lower 48 hrs, dose upper 2.5 µM, time upper 72 hrs
# Method in brief: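 T lymphocytes negatively selected from healthy-donor PBMCs isolated by density gradient. Cultured at 1.5 × 10^6/mL with 0.1, 1.0 or 2.5 μM compound, DMSO vehicle or untreated, for 48 or 72 h. Stained with annexin V-APC and propidium iodide; early and late apoptotic fractions counted by flow cytometry.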
# Mus musculus [11] = assay: Upregulation of TFRC mRNA expression in tumor of BALB/C nu/nu mouse xenografted with human U-87 MG cells at 25 mg/kg, ip administered every 2 days for 40 days by qPCR analysis; type: functional, organism-based; conditions: time 40.0 day; method in brief: as §3
# Mus musculus [12] = assay: Upregulation of Ptgs2 mRNA expression in tumor of BALB/C nu/nu mouse xenografted with human SK-OV-3 cells at 25 mg/kg, ip administered every 2 days for 40 days by qPCR analysis; type: functional, organism-based; conditions: time 40.0 day; method in brief: as §3
# Mus musculus [13] = assay: Upregulation of Cs mRNA expression in tumor of BALB/C nu/nu mouse xenografted with human U-87 MG cells at 25 mg/kg, ip administered every 2 days for 40 days by qPCR analysis; type: functional, organism-based; conditions: time 40.0 day; method in brief: as §1
# OVCAR-3 = assay: Induction of apoptosis in human OVCAR-3 cells assessed as increase cleaved PARP expression at 5 to 10 nM incubated for 48 hrs by immunoblot analysis; type: functional, cell-based; conditions: dose 5-10 nM
# Method in brief: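 OVCAR-3 cells were grown in DMEM with 20% FBS and 0.01 μg/mL insulin. They were treated for 48 h at 0, 0.25, 2.5, 5 and 10 nM. Lysates were made in SDS–urea, sonicated and run on SDS-PAGE, then transferred to nitrocellulose. Blots were probed with anti-PARP (1:1000; full-length and cleaved) and anti-actin loading control (1:10,000), with HRP/ECL detection.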
# SK-OV-3 = assay: Antitumor activity against human SK-OV-3 cells xenografted in BALB/C nu/nu mouse assessed as reduction in tumor growth at 25 mg/kg, ip administered every 2 days for 40 days; type: functional, organism-based; conditions: time 40.0 day; method in brief: as §2
# Mus musculus [14] = assay: Upregulation of PPIF mRNA expression in tumor of BALB/C nu/nu mouse xenografted with human U-87 MG cells at 25 mg/kg, ip administered every 2 days for 40 days by qPCR analysis; type: functional, organism-based; conditions: time 40.0 day; method in brief: as §3
structure (smiles),measurement,setting,value
COc1cc(C(=O)c2cn(-c3ncccn3)cc2-c2ccco2)cc(OC)c1OC,Activity,Mus musculus [1],Active
same,Activity,U-87MG ATCC [2],Active
same,Activity,Mus musculus [3],Active
same,Activity,Mus musculus [4],Active
same,Activity,U-87MG ATCC [5],Active
same,Activity,Mus musculus [6],Active
same,Activity,U-87MG ATCC [7],Active
same,selectivity ratio,[8],3.5
same,Activity,Mus musculus [9],Active
same,Activity,Mus musculus [10],Active
same,Activity,T-cell line,Toxic
same,Activity,Mus musculus [11],Active
same,Activity,Mus musculus [12],Active
same,Activity,Mus musculus [13],Active
same,Activity,OVCAR-3,Active
same,Activity,SK-OV-3,Active
same,Activity,Mus musculus [14],Active
